Measured values reported in PMC5616077 (Toxicology Reports, 2016).
Entries after “also recorded” stand apart in the source; their conditions may differ.

How the values were obtained:
[1] = test system: carnitine palmitoyltransferase 1 (CPT1); conditions: liver of rats upon treatment; ref [55], [56]; cited from earlier work
HaCaT WT cells [2] = assay: MTT assay; format: cell-based, human; conditions: HaCaT WT, 48 h, up to 20 μM
MTT assay [3] = format: cell-based, human; conditions: human, HaCaT wild-type (WT) cells; for EC50 at 48 h: calculated EC50 (cytotoxicity, viability), HaCaT WT, MTT
CYP1B1 [4] = assay: Real-time PCR, AHR target gene induction; format: cell-based, human; conditions: for CYP1B1 mRNA induction (in words): 24 h
HaCaT WT cells [5] = assay: Enzymatic determination of glutamine; format: cell-based, human; conditions: 48 h, BAP 1 μM, CRY 1 μM, DALP 0.01 μM
HaCaT AHR-KD cells [6] = assay: Targeted metabolomics; format: cell-based, human; conditions: 48 h
Procedure, shortened: (§1)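 Cells in DMEM with 10% FCS were seeded at 1 × 10^5 cells/mL and exposed 24 h later for 48 h, 4 replicates; vehicle controls got 0.1% DMSO. Cells were washed with ice-cold 155 mM ammonium formate pH 7.4, pelleted, weighed and snap-frozen. Extracts went on the p180 kit with isotope-labelled standards, phenylisothiocyanate derivatisation and 5 mM ammonium acetate/methanol extraction. Read by LC–MS/MS (positive) and FIA-MS/MS (±), MRM; μM normalised to pellet weight.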

HaCaT WT cells [7] = assay: Targeted metabolomics; format: cell-based, human; conditions: 48 h; for change of Gln level vs control (in words) / change of PCaa_C36:2 level vs control (in words) / C4:1 concentration / C4 concentration / C6 (C4:1-DC) concentration / C10:2 concentration / C12-DC concentration / C12:1 concentration / C18:1-OH concentration / C18:2 concentration / Gln concentration / PCaa_C32:2 concentration / PCaa_C36:2 concentration / PCae_C32:1 concentration / PCae_C34:2 concentration / PCae_C34:3 concentration / PCae_C36:2 concentration / PCae_C36:3 concentration / PCae_C38:1 concentration / PCae_C38:2 concentration / PCae_C38:3 concentration / PCae_C38:4 concentration / PCae_C40:4 concentration / PCae_C40:5 concentration / SM_C16:1 concentration / alpha-AAA concentration / change of alpha-AAA level vs control (in words) / change of carnitines (e.g. C18:2) vs control (in words): BAP 1 μM, DALP 0.01 μM; for change of Gln level vs control (in words) / change of PCaa_C36:2 level vs control (in words) / C4:1 concentration / C4 concentration / C6 (C4:1-DC) concentration / C10:2 concentration / C12-DC concentration / C12:1 concentration / C18:1-OH concentration / C18:2 concentration / Gln concentration / PCaa_C32:2 concentration / PCaa_C36:2 concentration / PCae_C32:1 concentration / PCae_C34:2 concentration / PCae_C34:3 concentration / PCae_C36:2 concentration / PCae_C36:3 concentration / PCae_C38:1 concentration / PCae_C38:2 concentration / PCae_C38:3 concentration / PCae_C38:4 concentration / PCae_C40:4 concentration / PCae_C40:5 concentration / SM_C16:1 concentration / alpha-AAA concentration: CRY 1 μM; for C4:1 concentration / C4 concentration / C6 (C4:1-DC) concentration / C10:2 concentration / C12-DC concentration / C12:1 concentration / C18:1-OH concentration / C18:2 concentration / Gln concentration / PCaa_C32:2 concentration / PCaa_C36:2 concentration / PCae_C32:1 concentration / PCae_C34:2 concentration / PCae_C34:3 concentration / PCae_C36:2 concentration / PCae_C36:3 concentration / PCae_C38:1 concentration / PCae_C38:2 concentration / PCae_C38:3 concentration / PCae_C38:4 concentration / PCae_C40:4 concentration / PCae_C40:5 concentration / SM_C16:1 concentration / alpha-AAA concentration: mean ± SD
Procedure, shortened: as §1

CYP1A1 [8] = assay: Real-time PCR, AHR target gene induction; format: cell-based, human; conditions: for CYP1A1 mRNA induction (in words): 24 h, BAP/CRY 0.1-3.5 μM
CYP1B1 [9] = assay: Western blot, protein level; format: cell-based, human; conditions: HaCaT WT, 24 h and 48 h
CYP1A1 [10] = assay: Western blot, protein level; format: cell-based, human; conditions: HaCaT WT, 24 h and 48 h
HaCaT AHR-KD cells [11] = assay: MTT assay; format: cell-based, human; conditions: HaCaT AHR-KD, 48 h, up to 20 μM
MTT assay [12] = format: cell-based, human; conditions: human, HaCaT AHR knockdown (AHR-KD) cells
[13] = HaCaT cells, 2 and 8 h, up to 1 μM, data not shown

Structure (SMILES) | change of Gln level vs control (in words) (HaCaT WT cells [7]) | change of PCaa_C36:2 level vs control (in words) (HaCaT WT cells [7]) | C4:1 concentration (HaCaT WT cells [7]) | C4 concentration (HaCaT WT cells [7]) | C6 (C4:1-DC) concentration (HaCaT WT cells [7]) | C10:2 concentration (HaCaT WT cells [7]) | C12-DC concentration (HaCaT WT cells [7]) | C12:1 concentration (HaCaT WT cells [7]) | C18:1-OH concentration (HaCaT WT cells [7]) | C18:2 concentration (HaCaT WT cells [7]) | Gln concentration (HaCaT WT cells [7]) | PCaa_C32:2 concentration (HaCaT WT cells [7]) | PCaa_C36:2 concentration (HaCaT WT cells [7]) | PCae_C32:1 concentration (HaCaT WT cells [7]) | PCae_C34:2 concentration (HaCaT WT cells [7]) | PCae_C34:3 concentration (HaCaT WT cells [7]) | PCae_C36:2 concentration (HaCaT WT cells [7]) | PCae_C36:3 concentration (HaCaT WT cells [7]) | PCae_C38:1 concentration (HaCaT WT cells [7]) | PCae_C38:2 concentration (HaCaT WT cells [7]) | also measured
Clc1cc2c(cc1Cl)Oc1cc(Cl)c(Cl)cc1O2 [TCDD, 2,3,7,8-tetrachlorodibenzo-p-dioxin] | – | – | – | – | – | – | – | – | – | – | – | – | – | – | – | – | – | – | – | – | increase of carnitine palmitoyltransferase 1 (CPT1) [1]: more than 3 fold
c1ccc2c(c1)cc1ccc3cccc4c5ccccc5c2c1c34 [DALP, dibenzo[a,l]pyrene] | strongly lowered | measurable but insignificant decrease | 1.3 ± 0.1 nmol/g pellet weight | 2.9 ± 0.3 nmol/g pellet weight | 2.5 ± 0.2 nmol/g pellet weight | 1.1 ± 0.1 nmol/g pellet weight | 4.2 ± 0.2 nmol/g pellet weight | 1.4 ± 0.1 nmol/g pellet weight | 1.0 ± 0.0 nmol/g pellet weight | 1.1 ± 0.1 nmol/g pellet weight | 65.7 ± 23.9 nmol/g pellet weight | 81.9 ± 9.5 nmol/g pellet weight | 1417.7 ± 173.7 nmol/g pellet weight | 164.7 ± 17.4 nmol/g pellet weight | 170.7 ± 25.4 nmol/g pellet weight | 20.8 ± 3.3 nmol/g pellet weight | 235.3 ± 25.3 nmol/g pellet weight | 65.2 ± 8.9 nmol/g pellet weight | 18.7 ± 1.2 nmol/g pellet weight | 50.7 ± 5.2 nmol/g pellet weight | cytotoxicity / cell viability (in words) (HaCaT WT cells [2]): enhanced cytotoxicity; also recorded: very strong cytotoxicity; EC50 at 48 h (MTT assay [3]): 35 nM; CYP1B1 mRNA induction at earlier time-points (in words) (CYP1B1 [4]; [13]): no significant induction; relative Gln level, enzymatic assay (in words) (HaCaT WT cells [5]): downregulated approximately two-fold; metabolite levels vs control (in words) (HaCaT AHR-KD cells [6]; 0.01 μM): remained virtually unaffected; PCae_C38:3 concentration (HaCaT WT cells [7]): 18.5 ± 1.8 nmol/g pellet weight; PCae_C38:4 concentration (HaCaT WT cells [7]): 38.1 ± 4.0 nmol/g pellet weight; PCae_C40:4 concentration (HaCaT WT cells [7]): 7.6 ± 0.5 nmol/g pellet weight; PCae_C40:5 concentration (HaCaT WT cells [7]): 16.5 ± 1.5 nmol/g pellet weight; SM_C16:1 concentration (HaCaT WT cells [7]): 25.5 ± 2.1 nmol/g pellet weight; alpha-AAA concentration (HaCaT WT cells [7]): 2.0 ± 1.1 nmol/g pellet weight; change of alpha-AAA level vs control (in words) (HaCaT WT cells [7]): strong down-regulation; change of carnitines (e.g. C18:2) vs control (in words) (HaCaT WT cells [7]): strong up-regulation; CYP1A1 mRNA induction (in words) (CYP1A1 [8]; HaCaT WT, DALP 0.01-0.03 μM): only weakly increased; CYP1A1 mRNA induction at earlier time-points (in words) (CYP1A1 [8]; [13]): no significant induction; CYP1B1 protein induction (in words) (CYP1B1 [9]): no induction; CYP1A1 protein induction (in words) (CYP1A1 [10]): no induction; cytotoxicity / cell viability (in words) (HaCaT AHR-KD cells [11]): remained unaffected
c1ccc2c(c1)ccc1c3ccccc3ccc21 [CRY, chrysene] | weakly | increased | 0.9 ± 0.2 nmol/g pellet weight | 2.3 ± 0.5 nmol/g pellet weight | 1.9 ± 0.3 nmol/g pellet weight | 0.9 ± 0.1 nmol/g pellet weight | 3.3 ± 0.6 nmol/g pellet weight | 1.0 ± 0.2 nmol/g pellet weight | 0.8 ± 0.1 nmol/g pellet weight | 0.8 ± 0.1 nmol/g pellet weight | 114.3 ± 12.8 nmol/g pellet weight | 127.8 ± 17.3 nmol/g pellet weight | 2097.1 ± 262.1 nmol/g pellet weight | 231.2 ± 36.0 nmol/g pellet weight | 275.4 ± 48.2 nmol/g pellet weight | 29.7 ± 5.0 nmol/g pellet weight | 385.0 ± 53.6 nmol/g pellet weight | 120.5 ± 17.9 nmol/g pellet weight | 29.9 ± 5.0 nmol/g pellet weight | 78.0 ± 13.3 nmol/g pellet weight | cytotoxicity / cell viability (in words) (HaCaT WT cells [2]): strong cytotoxic effects; EC50 at 48 h (MTT assay [3]): 3800 nM; CYP1B1 mRNA induction (in words) (CYP1B1 [4]; HaCaT AHR-KD, CRY 0.1-3.5 μM): no significant induction; CYP1B1 mRNA induction (in words) (CYP1B1 [4]; HaCaT WT, BAP/CRY 0.1-3.5 μM, DALP 0.01-0.03 μM): inducing both genes in WT cells but less strongly; relative Gln level, enzymatic assay (in words) (HaCaT WT cells [5]): could not confirm the effect; SM, AC, LPC and BA concentrations vs control (in words) (HaCaT WT cells [7]; 1 μM): remained completely unaffected; PCae_C38:3 concentration (HaCaT WT cells [7]): 34.7 ± 5.8 nmol/g pellet weight; PCae_C38:4 concentration (HaCaT WT cells [7]): 70.5 ± 9.1 nmol/g pellet weight; PCae_C40:4 concentration (HaCaT WT cells [7]): 12.8 ± 2.0 nmol/g pellet weight; PCae_C40:5 concentration (HaCaT WT cells [7]): 33.3 ± 4.2 nmol/g pellet weight; SM_C16:1 concentration (HaCaT WT cells [7]): 35.0 ± 3.8 nmol/g pellet weight; alpha-AAA concentration (HaCaT WT cells [7]): 14.2 ± 3.8 nmol/g pellet weight; CYP1A1 mRNA induction (in words) (CYP1A1 [8]; HaCaT AHR-KD): no significant induction; CYP1A1 mRNA induction (in words) (CYP1A1 [8]; HaCaT WT, DALP 0.01-0.03 μM): inducing both genes in WT cells but less strongly; CYP1B1 protein induction (in words) (CYP1B1 [9]): moderate induction; CYP1A1 protein induction (in words) (CYP1A1 [10]): moderate induction; cytotoxicity / cell viability (in words) (HaCaT AHR-KD cells [11]): strong cytotoxic effects; EC50 at 48 h (MTT assay [12]): 2000 nM
c1ccc2c(c1)cc1ccc3cccc4ccc2c1c34 [BAP, benzo[a]pyrene] | strongly lowered | increased | 1.1 ± 0.1 nmol/g pellet weight | 2.5 ± 0.3 nmol/g pellet weight | 2.3 ± 0.2 nmol/g pellet weight | 1.0 ± 0.1 nmol/g pellet weight | 3.8 ± 0.2 nmol/g pellet weight | 1.2 ± 0.1 nmol/g pellet weight | 0.9 ± 0.1 nmol/g pellet weight | 1.0 ± 0.1 nmol/g pellet weight | 77.1 ± 18.2 nmol/g pellet weight | 103.6 ± 11.5 nmol/g pellet weight | 2039.2 ± 198.8 nmol/g pellet weight | 198.8 ± 17.1 nmol/g pellet weight | 238.2 ± 23.8 nmol/g pellet weight | 26.8 ± 3.1 nmol/g pellet weight | 354.1 ± 28.2 nmol/g pellet weight | 108.6 ± 10.5 nmol/g pellet weight | 29.7 ± 2.2 nmol/g pellet weight | 74.9 ± 6.3 nmol/g pellet weight | viability at 48 h, 20 µM (MTT assay [3]): ~80%; change of Gln level vs control (in words) (HaCaT AHR-KD cells [6]; BAP 1 μM, CRY 1 μM, DALP 0.01 μM): decreased; PCae_C38:3 concentration (HaCaT WT cells [7]): 33.8 ± 3.9 nmol/g pellet weight; PCae_C38:4 concentration (HaCaT WT cells [7]): 69.0 ± 7.3 nmol/g pellet weight; PCae_C40:4 concentration (HaCaT WT cells [7]): 11.7 ± 1.5 nmol/g pellet weight; PCae_C40:5 concentration (HaCaT WT cells [7]): 30.0 ± 2.5 nmol/g pellet weight; SM_C16:1 concentration (HaCaT WT cells [7]): 35.3 ± 3.4 nmol/g pellet weight; alpha-AAA concentration (HaCaT WT cells [7]): 5.7 ± 1.8 nmol/g pellet weight; change of alpha-AAA level vs control (in words) (HaCaT WT cells [7]): strong down-regulation; change of carnitines (e.g. C18:2) vs control (in words) (HaCaT WT cells [7]): strong up-regulation
